The species entered for assay [1] is Oryctolagus cuniculus. Briefly: Displacement of 17beta-[3H]estradiol from rabbit uterine estrogen receptor after 16 to 18 hrs by liquid scintillation counting relative to ethynylestradiol. The gist of the method: (§1)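 Rabbit uterine cytosol, 0.7 μg protein per tube, with 16000 dpm 17β-[3H]estradiol (113 Ci/mmol) in Tris-HCl pH 8.0, 0.001 M EDTA, 0.25 M sucrose. Eight concentrations from 1 × 10^-10 to 1 × 10^-4 M were run in duplicate and incubated 16-18 h at 4 °C. Bound and free were separated with dextran-coated charcoal, bound radioactivity was read by liquid scintillation, and results were compared with standards.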

Assay [2] deals with Rattus norvegicus. Briefly: Induction of vaginal cornification in ovariectomized mature rat at 0.005 to 0.010 mg/kg, po administered with sesame oil by Allen-Doisy method relative to control. The format is functional. The following applies: dose mg/kg 0.005-0.010. The gist of the method: (§2)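 Allen-Doisy test in ovariectomized mature rats, 14-59 rats per compound and 4-20 per group. Dose ranges were set from the uterotropic results. A smear counted as positive if it was mainly nucleated or cornified epithelial cells with no leucocytes. Results are given as the dose ranges giving positive smears.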

The test system of assay [3] is Rattus norvegicus. Briefly: Estrogenic activity in immature rat administered orally with sesame oil as three doses by uterotropic assay relative to ethynylestradiol. The format is functional. A digest of the protocol: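 Six-point oral assay in immature rats, with three doses of ethynylestradiol standard and three doses of test compound in sesame oil, 9-15 rats per dose group. Dose-response lines were checked for linearity and parallelism. Relative potency and 95% confidence limits were computed, and values are combined from three assays.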

Assay [4] is described as follows: Displacement of 17beta-[3H]estradiol from rabbit uterine estrogen receptor after 16 to 18 hrs by liquid scintillation counting. Further details: species or system Oryctolagus cuniculus. The gist of the method:
as §1

Assay [5] concerns Rattus norvegicus. Briefly: Induction of vaginal cornification in ovariectomized mature rat at 0.025 to 0.1 mg/kg, po administered with sesame oil by Allen-Doisy method relative to control. The note with it: dose mg/kg 0.025-0.1. The class given is functional. A digest of the protocol:
as §2

The species named for assay [6] is Oryctolagus cuniculus. Briefly: Displacement of 17beta-[3H]estradiol from rabbit uterine estrogen receptor at 1 x 10^-4 M after 16 to 18 hrs by liquid scintillation counting. A digest of the protocol: as §1
Assay [7] concerns Rattus norvegicus. Briefly: Induction of vaginal cornification in ovariectomized mature rat at 10 to 20 mg/kg, po administered with sesame oil by Allen-Doisy method relative to control. The format is functional. The following applies: dose mg/kg 10-20. A digest of the protocol:
as §2

In assay [8] the test system is Rattus norvegicus. Briefly: Antiestrogenic activity in ethynylestradiol-stimulated immature rat assessed as doubling of uterine weight up to 3 mg/kg, po administered for three days by uterotropic assay. The format is functional, organism-based. Further details: dose 3 mg/kg. The gist of the method: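 Modified Edgren–Calhoun method in immature rats. The test material was given orally for 3 days together with enough ethynylestradiol to double uterine weight, and uterine weight was the end point.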

In assay [9] the test system is Rattus norvegicus. Briefly: Induction of vaginal cornification in ovariectomized mature rat at 5 to 10 mg/kg, po administered with sesame oil by Allen-Doisy method relative to control. The following applies: dose mg/kg 5-10. The class given is functional. The gist of the method: as §2
In assay [10] the test system is Rattus norvegicus. The experiment in a line: Induction of vaginal cornification in ovariectomized mature rat at 0.25 to 0.5 mg/kg, po administered with sesame oil by Allen-Doisy method relative to control. The format is functional. The note with it: dose mg/kg 0.25-0.5. A digest of the protocol: as §2

The source made the active and inactive calls. The rule behind the calls is not given here.

Broadly, the IC50 is the concentration that gives 50% inhibition.

Take `C#C[C@]1(O)CC[C@H]2[C@@H]3CCc4cc(OC5CCCC5)ccc4[C@H]3CC[C@@]21C` [QUINESTROL]: the Ratio in the assay listed under Oryctolagus cuniculus [1] amounted to 4e-05; with Rattus norvegicus [3], 1.66. The same compound yielded an Activity in the assay with Rattus norvegicus [2] of 40%. Also, the IC50 in assay [4] turned out to be 6000 nM.

As to `C#C[C@]1(O)CC[C@H]2[C@@H]3CCc4cc(O)ccc4[C@H]3CC[C@@]21C` [ETHINYL ESTRADIOL], the IC50 in [4] amounted to 0.24 nM. In addition, in the assay with Rattus norvegicus [5], the Activity is given as 10%.

Regarding `C#C[C@]1(O)CC[C@H]2[C@@H]3CCc4cc(OC)ccc4[C@H]3CC[C@@]21C` [MESTRANOL], the values for the Ratio in the assay filed under Oryctolagus cuniculus [1] and in the assay on Rattus norvegicus [3] were 0.0012 and 0.84, respectively. In assay [4], this compound yielded an IC50 of 200 nM. For the same compound, the Activity with Rattus norvegicus [5] turned out to be 11%.

On to `C#C[C@@]1(O)CC[C@H]2[C@@H]3CCc4cc(OC)ccc4[C@H]3CC[C@@]21C`, for which the Ratio with Rattus norvegicus [3] was determined as 0.0023. In addition, the inhibition entry in the assay listed under Oryctolagus cuniculus [6] is “inactive”. In the assay with Rattus norvegicus [7], the Activity turned out to be 0%.

As for `C#C[C@@]1(O)CC[C@H]2[C@@H]3CCc4cc(O)ccc4[C@H]3CC[C@@]21C`, the Ratio in the assay filed under Oryctolagus cuniculus [1] was determined as 0.016. The IC50 in assay [4] was 15 nM. Also, the result in the assay on Rattus norvegicus [8] was inactive. Besides, in the assay on Rattus norvegicus [9], the Activity was 0%.

In the assay with Rattus norvegicus [10], `C#C[C@@]1(O)CC[C@H]2[C@@H]3CCc4cc(OC5CCCC5)ccc4[C@H]3CC[C@@]21C` displayed an Activity of 25%. The Ratio in the assay with Rattus norvegicus [3] was 0.05. Moreover, the inhibition entry in the assay listed under Oryctolagus cuniculus [6] is “inactive”.

For the origin of these results see ChEMBL document CHEMBL3228027, “Synthesis and estrogenic properties of 17-epi-ethynylestradiol and its ether derivatives epimestranol and epiquinestrol” (J Med Chem, 1979).
